pIC50: −log10 of the molar value.
Legend:
Coagulation factor X = Coagulation factor X (Homo sapiens, UniProt P00742); assay: Inhibition of human factor 10a using N-Z-D-Arg-Gly-Arg-pNA, S-2765 chromogenic substrate
Plasma [1] = assay: Anticoagulant activity in citrated rabbit plasma assessed as drug concentration required to double plasma clotting time preincubated for 10 mins at 37 degC by coagulometry; assay type: functional, Oryctolagus cuniculus
Outline: (§1)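 Test compound or DMSO added to citrated rabbit plasma (3.8% sodium citrate, 10:90 v/v) and preincubated 10 min at 37 °C. PT and aPTT clotting times measured on a coagulometer with commercial kits. Activity expressed as the concentration needed to double plasma clotting time (CT2, μM).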

Plasma [2] = assay: Anticoagulant activity in citrated rabbit plasma assessed as activated partial thromboplastin time preincubated for 10 mins at 37 degC by coagulometry; assay type: functional, Oryctolagus cuniculus; outline: as §1
[3] = Cmax in Sprague-Dawley rat at 10 mg/kg, po; assay type: ADME, organism-based; set-up: dose 10 mg/kg, route oral; details: in vivo
Outline: (§2)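 Male Sprague-Dawley rats, 200−220 g, four per group. Vehicle was 5% DMSO + 5% Tween-80 in 90% saline. The reference drug was given in 10% DMSO + 10% Tween-80 + 80% PEG400 (40% solution in saline). Serial retrobulbar vein samples were quantified by LC-MS. Parameters came from noncompartmental analysis of mean plasma concentrations.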

[4] = Tmax in Sprague-Dawley rat at 10 mg/kg, po; assay type: ADME, organism-based; set-up: dose 10 mg/kg, route oral; details: in vivo; outline: as §2
[5] = Elimination half life in Sprague-Dawley rat at 10 mg/kg, po; assay type: ADME, organism-based; set-up: dose 10 mg/kg, route oral; details: in vivo, read-out: beta t1/2 (converted); outline: as §2
[6] = Elimination half life in Sprague-Dawley rat at 3 mg/kg, iv; assay type: ADME, organism-based; set-up: dose 3 mg/kg, route intravenous; details: in vivo, read-out: beta t1/2 (converted); outline: as §2
[7] = AUC (0 to infinity) in Sprague-Dawley rat at 10 mg/kg, po; assay type: ADME, organism-based; set-up: time infinity, dose 10 mg/kg, route oral; details: plasma; outline: as §2
[8] = AUC (0 to infinity) in Sprague-Dawley rat at 3 mg/kg, iv; assay type: ADME, organism-based; set-up: time infinity, dose 3 mg/kg, route intravenous; details: plasma; outline: as §2
[9] = Plasma clearance in Sprague-Dawley rat at 3 mg/kg, iv; assay type: ADME, organism-based; set-up: dose 3 mg/kg, route intravenous; outline: as §2
[10] = Volume of distribution at steady state in Sprague-Dawley rat at 3 mg/kg, iv; assay type: ADME, organism-based; set-up: dose 3 mg/kg, route intravenous; details: in vivo, read-out: Vdss; outline: as §2
[11] = Oral bioavailability in Sprague-Dawley rat at 10 mg/kg; assay type: ADME, organism-based; details: in vivo; outline: as §2
Prothrombin = Prothrombin (Homo sapiens, UniProt P00734); assay: Inhibition of human factor 2a using L-pyro-Glu-Pro-ArgpNA, S-2366 chromogenic substrate
Outline: (§3)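 Human enzyme and inhibitor were premixed and preincubated, then the chromogenic substrate was added. Substrate levels: 300 μM S-2765 (FXa, trypsin); 200 μM S-2366 (FIIa); 2 mM S-2366 (FVIIa, FXIa). pNA release was monitored continuously at 405 nm for 20 min at 37 °C. IC50 was obtained by nonlinear regression.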

Coagulation factor VII = target: T1, Coagulation factor VII (Homo sapiens, UniProt P08709); assay: Inhibition of human factor 7a using S-2366 chromogenic substrate; outline: as §3
T1 sequence (P08709 whole entry): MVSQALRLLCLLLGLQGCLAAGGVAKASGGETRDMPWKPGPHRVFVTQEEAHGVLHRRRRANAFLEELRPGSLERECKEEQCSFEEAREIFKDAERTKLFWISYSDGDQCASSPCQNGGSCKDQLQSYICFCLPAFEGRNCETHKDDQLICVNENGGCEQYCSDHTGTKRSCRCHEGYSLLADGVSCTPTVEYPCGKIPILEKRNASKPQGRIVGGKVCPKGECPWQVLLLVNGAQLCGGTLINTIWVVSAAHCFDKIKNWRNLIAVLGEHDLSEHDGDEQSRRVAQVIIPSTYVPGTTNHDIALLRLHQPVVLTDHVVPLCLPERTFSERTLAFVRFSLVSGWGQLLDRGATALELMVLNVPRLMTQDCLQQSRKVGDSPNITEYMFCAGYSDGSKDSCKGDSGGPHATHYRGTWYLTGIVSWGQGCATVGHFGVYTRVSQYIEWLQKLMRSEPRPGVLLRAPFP

Coagulation factor IX = Coagulation factor IX (Homo sapiens, UniProt P00740); assay: Inhibition of human factor 9a using CH3SO2-(D)CHG Gly-Arg-pNA, Biophen-CS51 chromogenic substrate
Chain of Coagulation factor IX (P00740 47-191 limits assumed): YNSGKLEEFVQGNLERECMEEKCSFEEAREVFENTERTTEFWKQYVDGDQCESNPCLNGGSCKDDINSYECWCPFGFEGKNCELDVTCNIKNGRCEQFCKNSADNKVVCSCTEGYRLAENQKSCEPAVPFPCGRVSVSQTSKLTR
Chain of Coagulation factor IX (P00740 227-461 limits assumed): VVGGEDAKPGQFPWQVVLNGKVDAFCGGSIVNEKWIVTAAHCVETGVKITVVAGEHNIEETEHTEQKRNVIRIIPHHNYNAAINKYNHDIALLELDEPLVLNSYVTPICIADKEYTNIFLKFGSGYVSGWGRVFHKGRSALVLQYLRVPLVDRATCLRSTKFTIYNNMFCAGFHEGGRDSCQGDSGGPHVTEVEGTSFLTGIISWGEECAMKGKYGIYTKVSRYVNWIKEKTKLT

Trypsin = Trypsin (Homo sapiens, UniProt P07477+P07478+P35030); assay: Inhibition of human trypsin using N-Z-D-Arg-Gly-Arg-pNA, S-2765 chromogenic substrate; assay type: protein assay; outline: as §3
Coagulation factor XI = Coagulation factor XI (Homo sapiens, UniProt P03951); assay: Inhibition of human factor 11a using S-2366 chromogenic substrate; outline: as §3
Chain of Coagulation factor XI (P03951 19-387 limits assumed): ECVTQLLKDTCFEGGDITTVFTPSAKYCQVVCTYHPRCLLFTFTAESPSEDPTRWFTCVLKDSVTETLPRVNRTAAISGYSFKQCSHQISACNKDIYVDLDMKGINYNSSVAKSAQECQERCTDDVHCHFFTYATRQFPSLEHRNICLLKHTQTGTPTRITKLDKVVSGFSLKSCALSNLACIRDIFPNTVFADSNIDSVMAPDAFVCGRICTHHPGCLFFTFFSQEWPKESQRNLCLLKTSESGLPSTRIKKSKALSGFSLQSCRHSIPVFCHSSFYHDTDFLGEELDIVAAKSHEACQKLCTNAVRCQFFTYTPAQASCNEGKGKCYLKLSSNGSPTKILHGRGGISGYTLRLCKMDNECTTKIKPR
Chain of Coagulation factor XI (P03951 388-625 limits assumed): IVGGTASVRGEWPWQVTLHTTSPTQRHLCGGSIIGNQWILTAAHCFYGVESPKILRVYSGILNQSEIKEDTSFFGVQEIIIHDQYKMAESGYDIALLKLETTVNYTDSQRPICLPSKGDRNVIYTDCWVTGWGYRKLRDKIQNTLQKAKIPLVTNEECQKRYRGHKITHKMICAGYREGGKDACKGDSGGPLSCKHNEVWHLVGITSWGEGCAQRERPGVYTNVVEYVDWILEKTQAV

[12] = Cmax in Sprague-Dawley rat at 3 mg/kg, po; assay type: ADME, organism-based; set-up: dose 3 mg/kg, route oral; details: in vivo
[13] = Tmax in Sprague-Dawley rat at 3 mg/kg, po; assay type: ADME, organism-based; set-up: dose 3 mg/kg, route oral; details: in vivo
[14] = Elimination half life in Sprague-Dawley rat at 3 mg/kg, po; assay type: ADME, organism-based; set-up: dose 3 mg/kg, route oral; details: in vivo, read-out: beta t1/2 (converted)
[15] = AUC (0 to infinity) in Sprague-Dawley rat at 3 mg/kg, po; assay type: ADME, organism-based; set-up: time infinity, dose 3 mg/kg, route oral; details: plasma
[16] = Oral bioavailability in Sprague-Dawley rat at 3 mg/kg; assay type: ADME, organism-based; details: in vivo
[17] = Cmax in Beagle dog at 1 mg/kg, po; assay type: ADME, organism-based, Canis lupus familiaris; set-up: dose 1 mg/kg, route oral; details: in vivo
Outline: (§4)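 Male dogs, three per group. Dosed orally at 1 mg/kg or by intravenous infusion at 0.5 mg/kg. Vehicle was 5% DMSO + 5% Tween-80 in 90% saline, or 10% DMSO + 10% Tween-80 + 80% PEG400 for the reference drug. Foreleg blood samples were quantified by LC-MS. Parameters came from noncompartmental analysis of mean plasma concentrations.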

[18] = Tmax in Beagle dog at 1 mg/kg, po; assay type: ADME, organism-based, Canis lupus familiaris; set-up: dose 1 mg/kg, route oral; details: in vivo; outline: as §4
[19] = Elimination half life in Beagle dog at 1 mg/kg, po; assay type: ADME, organism-based, Canis lupus familiaris; set-up: dose 1 mg/kg, route oral; details: in vivo; outline: as §4
[20] = Elimination half life in Beagle dog at 0.5 mg/kg, iv; assay type: ADME, organism-based, Canis lupus familiaris; set-up: dose 0.5 mg/kg, route intravenous; details: in vivo; outline: as §4
[21] = AUC (0 to infinity) in Beagle dog at 1 mg/kg, po; assay type: ADME, organism-based, Canis lupus familiaris; set-up: time infinity, dose 1 mg/kg, route oral; details: plasma; outline: as §4
[22] = AUC (0 to infinity) in Beagle dog at 0.5 mg/kg, iv; assay type: ADME, organism-based, Canis lupus familiaris; set-up: time infinity, dose 0.5 mg/kg, route intravenous; details: plasma; outline: as §4
[23] = Plasma clearance in Beagle dog at 0.5 mg/kg, iv; assay type: ADME, organism-based, Canis lupus familiaris; set-up: dose 0.5 mg/kg, route intravenous; outline: as §4
[24] = Volume of distribution at steady state in Beagle dog at 0.5 mg/kg, iv; assay type: ADME, organism-based, Canis lupus familiaris; set-up: dose 0.5 mg/kg, route intravenous; details: in vivo, read-out: Vdss; outline: as §4
[25] = Oral bioavailability in Beagle dog at 1 mg/kg; assay type: ADME, organism-based, Canis lupus familiaris; details: in vivo; outline: as §4
Rattus norvegicus [26] = assay: Antithrombotic activity in rat model of FeCl3-induced venous thrombosis assessed as reduction in thrombus formation dosed orally 60 mins before thrombus formation; details: po
Rattus norvegicus [27] = assay: Antithrombotic activity in rat model of arteriovenous shunt-induced thrombosis assessed as reduction in thrombus formation dosed orally 60 mins before shunt opening; details: po
Rattus norvegicus [28] = assay: Induction of tail bleeding in rat assessed as prolongation of bleeding time dosed orally 60 mins before surgery; assay type: organism-based; details: in vivo, po, 1 h
Outline: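 Anesthetized rats were dosed orally with compound suspended in 0.5% CMC-Na, or vehicle, 60 min before the tail was transected 4 mm from the tip. The tail was immersed vertically in saline at 37 °C. Bleeding time was taken as the point when flow ceased for >30 s, with a 30 min maximum.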

Chain of Coagulation factor X (P00742 41-179 limits assumed): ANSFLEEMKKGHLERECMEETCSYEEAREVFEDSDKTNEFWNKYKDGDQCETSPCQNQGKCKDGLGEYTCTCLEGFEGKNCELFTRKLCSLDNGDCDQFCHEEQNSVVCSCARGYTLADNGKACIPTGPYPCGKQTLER
Chain of Coagulation factor X (P00742 235-488 limits assumed): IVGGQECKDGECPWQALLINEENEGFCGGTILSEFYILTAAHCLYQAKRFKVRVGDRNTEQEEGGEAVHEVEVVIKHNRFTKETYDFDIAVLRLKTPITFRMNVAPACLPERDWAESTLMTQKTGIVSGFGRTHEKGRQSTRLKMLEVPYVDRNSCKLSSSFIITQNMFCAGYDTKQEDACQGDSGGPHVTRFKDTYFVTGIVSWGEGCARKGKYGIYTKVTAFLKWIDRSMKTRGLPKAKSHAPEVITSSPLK

Row | Compound | pIC50 (Coagulation factor X) | Activity (Plasma [1]) [µM] | 2aPTT (Plasma [2]) [µM] | Cmax [3] [ng/mL] | Tmax [4] [h] | half-life [5] [h] | half-life [6] [h] | AUC(0-inf) [7] [ng·h/mL] | AUC(0-inf) [8] [ng·h/mL] | clearance [9] [mL/min/kg] | Vd [10] [L/kg] | bioavailability [11] [%] | pIC50 (Prothrombin) | pIC50 (Coagulation factor VII) | pIC50 (Coagulation factor IX) | IC50 (Trypsin) [µM] | pIC50 (Coagulation factor XI) | further results
1 | O=C(NC[C@@H]1OC(=O)N2c3ccc(N4CCOCC4=O)cc3S(=O)(=O)C[C@@H]12)c1ccc(Cl)s1 | 7.76 | 0.47 | 0.76 | 917 | 0.38 | 2.14 | 0.54 | 1540 | 6120 | 8.22 | 0.154 | 7.3 |  |  |  |  |  | 
2 | O=C(NC[C@@H]1OC(=O)N2c3ccc(N4CCOCC4=O)cc3CC[C@@H]12)c1ccc(Cl)s1 | 8.33 | 0.37 | 0.33 | 3020 | 2.3 | 3.54 | 0.74 | 14200 | 20400 | 2.48 | 0.144 | 20.4 | < 4.00 | < 4.00 | < 4.00 | > 100 | < 4.00 | 
3 | O=C(NC[C@@H]1OC(=O)N2c3ccc(N4CCOCC4=O)cc3NC[C@@H]12)c1ccc(Cl)s1 | 8.30 | 0.48 | 0.43 | 565 | 0.44 | 1.52 | 0.86 | 1350 | 5700 | 9.22 | 0.199 | 6.8 | < 4.00 | < 4.00 | < 4.00 | > 100 | < 4.00 | 
4 | O=C(NC[C@H]1CN(c2ccc(N3CCOCC3=O)cc2)C(=O)O1)c1ccc(Cl)s1 [RIVAROXABAN] |  | 0.4 | 0.32 |  |  |  | 1.27 |  | 9980 | 5.05 | 0.19 |  |  |  |  |  |  | Cmax [12]: 850 ng/mL; Tmax [13]: 0.88 h; half-life [14]: 2.9 h; AUC(0-inf) [15]: 2260 ng·h/mL; bioavailability [16]: 21.3%; Cmax [17]: 333 ng/mL; Tmax [18]: 0.7 h; half-life [19]: 1.8 h; half-life [20]: 2.4 h; AUC(0-inf) [21]: 1000 ng·h/mL; AUC(0-inf) [22]: 916 ng·h/mL; clearance [23]: 10 mL/min/kg; Vd [24]: 2.8 L/kg; bioavailability [25]: 68%; ED50 (Rattus norvegicus [26]): 4.86 mg/kg; ED50 (Rattus norvegicus [27]): 3.72 mg/kg; Activity (Rattus norvegicus [28]): Dose-dependent effect

Reference: ChEMBL document CHEMBL3351225, “Design, synthesis, and structure-activity and structure-pharmacokinetic relationship studies of novel [6,6,5] tricyclic fused oxazolidinones leading to the discovery of a potent, selective, and orally bioavailable FXa inhibitor” (J Med Chem, 2014)
